From ChEMBL document CHEMBL3808369, “Identification of Cyproheptadine as an Inhibitor of SET Domain Containing Lysine Methyltransferase 7/9 (Set7/9) That Regulates Estrogen-Dependent Transcription” (J Med Chem, 2016)
Activity calls are given as the source filed them. The rule behind the calls is not given here.

Columns and labels:
[1] = molecular target: T1, Histone-lysine N-methyltransferase SETD7 (Homo sapiens) (UniProt Q8WTS6); test: Non competitive inhibition of recombinant Set7/9 (unknown origin) expressed in Escherichia coli BL21 (DE3) using Ac-KRSK-MCA peptide as substrate and varying SAM preincubated for 1 hr followed by substrate addition measured after 15 mins by Lineweaver-Burk plot analysis
T1 sequence (whole entry): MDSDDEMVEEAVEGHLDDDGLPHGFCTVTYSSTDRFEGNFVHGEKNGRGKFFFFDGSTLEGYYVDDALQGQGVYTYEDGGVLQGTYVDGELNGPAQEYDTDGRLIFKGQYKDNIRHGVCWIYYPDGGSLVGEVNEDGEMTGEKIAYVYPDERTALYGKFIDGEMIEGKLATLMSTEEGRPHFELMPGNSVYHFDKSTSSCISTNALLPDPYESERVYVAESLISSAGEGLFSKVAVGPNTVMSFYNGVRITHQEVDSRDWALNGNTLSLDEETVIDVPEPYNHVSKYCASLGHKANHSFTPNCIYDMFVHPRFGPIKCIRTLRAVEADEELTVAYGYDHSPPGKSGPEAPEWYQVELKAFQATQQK
Procedure, shortened: (§1)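 His6-tagged Set7/9 purified by Ni2+ affinity from E. coli BL21(DE3) after induction with 0.1 mM IPTG at 18 °C for 24 h. Kinetics were run in a fluorogenic HMT assay using Ac-KRSK-MCA peptide, with either SAM or peptide concentration varied. Initial velocities were analysed by Lineweaver–Burk plot, four independent assays.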

[2] = test system: MCF7; test: Antitumor activity against Fucci introduced human MCF7 cells xenografted in Balb/c-nu/nu mouse at 20 mg/kg, ip qd administered as continuous dose for 8 days measured every 3 to 4 days until day 15; format: functional, organism-based
Procedure, shortened: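 Female Balb/C-nu/nu mice, 7 weeks old, each inoculated with about 2 × 10^7 Fucci-MCF7 cells in the mammary gland. Dosing started when tumors reached about 100 mm3, 13 days after inoculation. 20 mg/kg given ip once daily, days 1–8, in saline with 10% ethanol; a vehicle group ran alongside. Caliper tumor volume (a2b)/2 and body weight were recorded every 3 or 4 days to day 15. Six mice per group, mean ± SE.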

[3] = molecular target: T1, Histone-lysine N-methyltransferase SETD7 (Homo sapiens); test: Inhibition of recombinant his-tagged Set7/9 (unknown origin) expressed in Escherichia coli BL21 (DE3) using GST-fused histone H3 (1 to 57 residues) as substrate preincubated for 1 hr followed by substrate addition measured after 1 hr by Western blot analysis
Procedure, shortened: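 His-Set7/9 (0.2 μg/μL) preincubated with or without inhibitor in HMT buffer for 1 h. Then 1 mM SAM and 0.01 μg/μL GST-histone H3 (1−57) were added and incubated 1 h at 37 °C. Reactions were stopped in SDS loading buffer and immunoblotted with an anti-H3K4me1 antibody.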

[4] = molecular target: T1, Histone-lysine N-methyltransferase SETD7 (Homo sapiens); test: Competitive inhibition of recombinant Set7/9 (unknown origin) expressed in Escherichia coli BL21 (DE3) using varying Ac-KRSK-MCA peptide as substrate in presence of SAM preincubated for 1 hr followed by substrate addition measured after 15 mins by Lineweaver-Burk plot analysis; procedure, shortened: as §1
[5] = molecular target: T1, Histone-lysine N-methyltransferase SETD7 (Homo sapiens); test: Inhibition of Set7/9 in human MCF7 cells assessed as suppression of beta-estradiol-induced cell viability incubated for 4 days by haemocytometer; format: cell-based
Procedure, shortened: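 MCF7 cells (1.5 × 10^4 per well) switched to estrogen-free medium after 24 h. Drug added with or without 10 nM β-estradiol, 4 days' incubation. Cells counted by hemocytometer. Four independent assays.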

[6] = molecular target: T1, Histone-lysine N-methyltransferase SETD7 (Homo sapiens); test: Inhibition of Set7/9 in human MCF7 cells assessed as suppression of beta-estradiol-induced ERE promoter activation at 14 to 43 uM preincubated for 18 hrs followed by beta-estradiol addition measured after 24 hrs by luciferase reporter gene assay; format: cell-based
Procedure, shortened: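 MCF7 cells held in estrogen-free medium (phenol red-free RPMI, 10% charcoal-stripped FBS) for 3 days. Cells were then transfected with a 3×ERE firefly luciferase reporter plus a TK-Renilla control. Drug added 6 h later; after 18 h, ±10 nM β-estradiol for 24 h. Firefly signal normalised to Renilla, expressed as fold over unstimulated cells. Four independent assays.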

[7] = molecular target: T1, Histone-lysine N-methyltransferase SETD7 (Homo sapiens); test: Inhibition of Set7/9 in human MCF7 cells assessed as reduction of ERalpha expression at 43 uM by immunoblotting analysis; format: cell-based; conditions: TDE = time-dependent effect
Procedure, shortened: (§2)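 MCF7 cells (1 × 10^5 per well) treated either with a concentration series for 48 h or with 43 μM over a time course. RIPA-sonicated lysates were immunoblotted for ERα with enhanced chemiluminescence readout.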

[8] = molecular target: T1, Histone-lysine N-methyltransferase SETD7 (Homo sapiens); test: Inhibition of Set7/9 in human MCF7 cells assessed as reduction of ERalpha expression after 48 hrs by immunoblotting analysis; format: cell-based; procedure, shortened: as §2
[9] = molecular target: T2, Histone-lysine N-methyltransferase EHMT2 (Homo sapiens) (UniProt Q96KQ7); test: Inhibition of G9a (unknown origin) by AlphaELISA
T2 sequence (whole entry): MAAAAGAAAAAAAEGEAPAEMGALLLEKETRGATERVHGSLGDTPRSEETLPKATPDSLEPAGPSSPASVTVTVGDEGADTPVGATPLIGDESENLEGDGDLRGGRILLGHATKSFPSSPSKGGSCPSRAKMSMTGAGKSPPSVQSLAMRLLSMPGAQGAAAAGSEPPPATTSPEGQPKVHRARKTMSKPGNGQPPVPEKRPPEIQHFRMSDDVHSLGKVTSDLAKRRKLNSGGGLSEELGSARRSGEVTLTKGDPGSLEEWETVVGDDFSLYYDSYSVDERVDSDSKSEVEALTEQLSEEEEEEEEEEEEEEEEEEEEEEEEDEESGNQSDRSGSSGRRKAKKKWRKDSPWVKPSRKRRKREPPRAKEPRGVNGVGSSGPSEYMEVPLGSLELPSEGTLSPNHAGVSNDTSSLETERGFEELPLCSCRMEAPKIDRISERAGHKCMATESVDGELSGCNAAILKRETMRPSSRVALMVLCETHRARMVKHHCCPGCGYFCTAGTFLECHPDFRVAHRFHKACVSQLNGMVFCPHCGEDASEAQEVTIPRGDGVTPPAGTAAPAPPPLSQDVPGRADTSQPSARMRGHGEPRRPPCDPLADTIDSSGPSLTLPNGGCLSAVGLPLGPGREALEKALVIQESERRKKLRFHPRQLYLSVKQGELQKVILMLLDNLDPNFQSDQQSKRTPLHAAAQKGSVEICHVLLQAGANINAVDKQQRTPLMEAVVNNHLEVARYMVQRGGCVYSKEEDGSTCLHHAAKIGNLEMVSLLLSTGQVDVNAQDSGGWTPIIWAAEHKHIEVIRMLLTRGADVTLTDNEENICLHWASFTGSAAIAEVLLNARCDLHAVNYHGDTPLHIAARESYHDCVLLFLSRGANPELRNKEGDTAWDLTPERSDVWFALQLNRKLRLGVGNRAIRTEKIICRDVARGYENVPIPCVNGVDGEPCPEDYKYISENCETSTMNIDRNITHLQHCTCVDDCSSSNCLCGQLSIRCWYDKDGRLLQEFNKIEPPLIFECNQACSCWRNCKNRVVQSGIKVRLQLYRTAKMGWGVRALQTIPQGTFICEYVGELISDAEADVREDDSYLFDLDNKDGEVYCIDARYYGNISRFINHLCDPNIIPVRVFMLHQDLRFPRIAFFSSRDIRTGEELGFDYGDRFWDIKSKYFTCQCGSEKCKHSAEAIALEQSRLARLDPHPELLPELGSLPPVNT

inhibition [1]: Active
inhibition [3]: Active
inhibition [4]: Active
inhibition [6]: Active
inhibition [7]: tde
inhibition [8]: Dose-dependent effect
inhibition [9]: Active
SMILES: CN1CCC(=C2c3ccccc3C=Cc3ccccc32)CC1 [CYPROHEPTADINE]
TGI [2]: Active
inhibition [5]: Dose-dependent effect
